Screening data as filed in PubChem.
A selection: hits, their analogues and other compounds. The true share with any hit is near 1.9%.
Rtt109 HAT inh: inhibitors of C. albicans Rtt109/Vps75 HAT, primary screen, biochemical, ThioGlo CoA-SH fluorescence, plate reader; purified Rtt109/Vps75, 4 h; inhibition, % at 34.9 µM; hit rate 0.16% among 330,000; AID 540336, 2011;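 active means inhibition of at least 50% in every replicate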
Target sequence (Q5AAJ8 whole entry, looked up): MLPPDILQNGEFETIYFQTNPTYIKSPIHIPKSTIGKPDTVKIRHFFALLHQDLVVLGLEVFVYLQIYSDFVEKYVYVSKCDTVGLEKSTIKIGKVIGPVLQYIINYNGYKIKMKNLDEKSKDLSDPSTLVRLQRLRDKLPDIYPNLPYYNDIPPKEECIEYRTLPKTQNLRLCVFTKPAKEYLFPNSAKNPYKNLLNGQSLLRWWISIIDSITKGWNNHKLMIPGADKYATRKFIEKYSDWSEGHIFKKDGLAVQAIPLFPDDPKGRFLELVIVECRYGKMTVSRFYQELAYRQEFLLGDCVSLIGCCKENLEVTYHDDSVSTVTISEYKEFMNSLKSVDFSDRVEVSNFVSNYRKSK
Efflux pump inh: inhibitors of Candida efflux pumps in yeast, primary screen, S. cerevisiae, Nile Red, multiplex; hit rate 0.44% among 330,000; AID 485275, 2010; inhibition, % at 10 µM; S. cerevisiae Candida pump triplex;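 active means plate passing quality check with inhibition over a set limit, or well fluorescence over plate mean plus 4 SD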;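 further: Nile Red retained in pooled yeast measured as flow cytometry median fluorescence; 0% = buffer negative control and 100% = Enniatin B positive control; higher means more Nile Red kept so more efflux inhibition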
ASAP1 inh: inhibitors of human ASAP1 ArfGAP activity, primary screen, biochemical, fluorescence polarization | Arf-GAP with SH3 domain, ANK repeat and PH domain-containing protein 1 (Homo sapiens), … | ASAP1-stimulated ARF1 GTP hydrolysis, GDP FP detection | inhibition, % at 16.5 µM | hit rate 0.19% among 360,000; in the data active means inhibition above about 25%;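 further: 0% = vehicle with enzyme and substrate and 100% = no enzyme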
ARFGAP1 inh: inhibitors of rat ARFGAP1 GAP activity, primary screen, biochemical, fluorescence polarization, GDP tracer; ADP-ribosylation factor GTPase-activating protein 1 (Rattus norvegicus), Q62848; hit rate 0.26% among 360,000; inhibition, % at 16.5 µM; Arfgap1-stimulated ARF1 GTP hydrolysis, GDP FP detection;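 active means inhibition above a per-plate limit, mean inhibition of low control wells plus 3 SD, cut at about 25% in these data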;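 further: 0% = DMSO wells with enzyme and 100% = wells lacking Arfgap1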
Target sequence (Q62848 1-136 limits assumed): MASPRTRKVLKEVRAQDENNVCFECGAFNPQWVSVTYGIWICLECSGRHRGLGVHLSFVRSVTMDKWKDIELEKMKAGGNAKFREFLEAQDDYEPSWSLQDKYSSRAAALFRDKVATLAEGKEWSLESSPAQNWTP
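Assay system: Rat Arfgap1 GAP domain (His6, aa 1-136), purified enzyme | Buffer or medium: HEPES 25 mM pH 7.5, NaCl 150 mM, MgCl2, DTT | Schedule: GTP hydrolysis reaction 2 h at 25 °C | Signal: FP of antibody-bound GDP Alexa 633 tracer, ex 620/em 688 nm | Measure: Percent inhibition of Arfgap1-stimulated GTP hydrolysis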
FGF22 binding: binders of human FGF22 protein, primary screen, FGF22 synaptogenesis inhibitor project, biophysical, thermal shift, single point. AID 651658, 2012. activity (Tm shift, normalised), % at 9.99 µM. recombinant FGF22 thermal shift, SYPRO orange fluorescence; percent of sucrose octasulfate shift, DMSO zero. Fibroblast growth factor 22 (Homo sapiens), Q9HCT0. hit rate 1.5% among 340,000;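 active means mean Tm shift, scaled 0 neutral to 100 positive control, at about 1.3% or above, every replicate too, limit read from the data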
Starred values were filed as active, the others as inactive; x = not tested or not shown; ! = not active in a repeat.

SMILES | Rtt109 HAT inh | Efflux pump inh | ASAP1 inh | ARFGAP1 inh | FGF22 binding
O=C(C1Cc2ccccc2CN1S(=O)(=O)c1cccs1)N1CCCCC1 (configuration not stated) | -3 | 0 | 1 | -9 | x
CN(CC1COCCO1)c1nc2nonc2nc1N1CCSCC1 (configuration not stated) | x | 0 | 5 | 3 | 0
Cc1c(/C=C/C(=O)c2ccccc2)cnn1C | 4 | 0 | -8 | 6 | x
CCCCCCCCCCn1c2c(c(=N)c3c1CCC3)CCC2 | 77* | 0 | 6 | -17 | x
O=C(NCCc1c[nH]c2ccccc12)c1ccco1 | -12 | 0 | -6 | 4 | 0
CCOC(=O)C1=C(N)OC2=C(C(=O)CC(C)(C)C2)C1c1cccnc1 (configuration not stated) | -2 | 0 | -11 | 5 | x
O=C(COc1cccc(F)c1)Nc1nc(-c2ccccn2)cs1 | x | x | -9 | -11 | 44*
Cc1ccc(S(=O)(=O)NC(CC(=O)OCc2ccccc2)C(=O)OCc2ccccc2)cc1 (configuration not stated) | x | x | 1 | 5 | 30*
CC12C=CC3(O1)C(C(=O)N1CCCOC13)C2C(=O)O (configuration not stated) | 3 | 0 | -6 | 10 | 43*
CCCn1c(SCC(=O)Nc2cccc(C)n2)nc2c1c(=O)n(C)c(=O)n2C | 6 | 0 | -4 | -5 | 43*
COC(=O)c1c(NC(C)=O)sc(C(=O)Nc2ccccc2)c1C | -8 | 0 | -3 | -10 | 43
CC(C)C(C(=O)Nc1ccccc1F)N1C(=O)c2ccccc2C1=O (configuration not stated) | 8 | 0 | 4 | -3 | 0
Cc1cc(=O)[nH]c(SCC(=O)NC(C)C2CC3CCC2C3)c1C#N (configuration not stated) | 12 | 0 | -2 | -5 | 44*
COc1ccc(NS(=O)(=O)c2ccc3oc(=S)[nH]c3c2)cc1 | -1 | 0 | 8 | 5 | 0
O=C(Nc1ccccc1)c1nc[nH]c1C(=O)NCCCNC(=O)c1[nH]cnc1C(=O)Nc1ccccc1 | -4 | 0 | -3 | -12 | 0
Cc1cc(C)n(-c2ccc(C(=O)O)cc2)n1 | -5 | 0 | -9 | 6 | x
CC(C)CC#Cc1ccc([C@H]2[C@@H](CO)N3C(=O)CN(C(=O)c4cccc(F)c4)C[C@H]23)cc1 | x | x | x | x | 0
Cn1nc(C(=O)N2CCOCC2)c([N+](=O)[O-])c1C(=O)N1CCOCC1 | 1 | 0 | 6 | 2 | 44*
O=c1c2ccc([N+](=O)[O-])cc2ncn1CCOc1cccc(Br)c1 | -12 | 0 | -5 | -2 | 43*
COc1ccc(CN(C)C(=O)COC(=O)c2ccc3c(c2)OCO3)cc1OC | 8 | 0 | -16 | 1 | x
COc1ccc(S(=O)(=O)Nc2ccc3c(c2)C(=O)N([C@@H](C)CO)C[C@H](C)[C@@H](CN(C)Cc2ccc(C(=O)O)cc2)OCCCC[C@H](C)O3)cc1 | x | x | x | x | 0
OCCC1CN(Cc2ccn[nH]2)CCN1Cc1ccc(F)c(F)c1 (configuration not stated) | -26 | 0 | -7 | 5 | 0
CC(=NNC(=S)N1CC2CCC(CC2)C1)c1cccc(C)n1 | 3 | x | 10 | -12 | 0
OCCC1CN(Cc2cccc3nccnc23)CCN1Cc1ccc(F)c(F)c1 (configuration not stated) | -9 | 0 | 9 | 1 | 44*
COc1ccc(-c2csc(Nc3ccc(C)cn3)n2)cc1 | -1 | 0 | 20 | -4 | 61*
SMILES | Rtt109 HAT inh | Efflux pump inh | ASAP1 inh | ARFGAP1 inh | FGF22 binding
CC(=O)Nc1cn(-c2ccccc2)nc1-c1ccccc1 | -5 | 0 | 10 | -7 | 0
COc1ccc(S(=O)(=O)CCC(=O)N2CCN(c3ccccc3F)CC2)cc1 | 1 | 0 | 9 | -6 | 44*
Cc1cccn2cc(CCNS(=O)(=O)c3cccs3)nc12 | 55* | 0 | -4 | -5 | 0
CC(C)CC(=O)N1CCN(S(=O)(=O)c2ccc(Cl)cc2)CC1 | -2 | 0 | 4 | -11 | 43*
Cc1cccc(OCc2nnc(SC(C)C(=O)O)n2Cc2ccccc2)c1 (configuration not stated) | -3 | 0 | -4 | -2 | 43*
COc1ccc(NC(=O)CN(C)C(=O)C2CC(=O)N(c3cccc4ccccc34)C2)cc1 (configuration not stated) | 3 | 0 | 5 | 15 | 0
CCOC(=O)Cc1cc(=O)n2[nH]c(-c3ccccc3)c(-c3ccccc3)c2n1 | -4 | 0 | 0 | -9 | 43*
CCCNC(=O)Nc1ccc2c(c1)C(=O)N(C)C[C@@H](OC)[C@H](C)CN(Cc1cncnc1)[C@@H](C)CO2 | x | x | x | x | 0
O=S(=O)(N[C@@H]1CC[C@H](CCn2cc(C3(O)CCCC3)nn2)O[C@@H]1CO)c1ccccc1 | x | x | x | x | 0
O=C(NC1CCCC1)C(c1ccc(F)cc1)N(C(=O)c1csnn1)c1ccccc1 (configuration not stated) | 52* | 0 | -2 | -4 | 0
CC(=O)C1CCN(Cc2ccccc2)CC1 | -6 | 0 | 13 | 22 | x
CCOC(=O)c1cn(CC#N)c2cc(F)c(F)cc2c1=O | 0 | 0 | -9 | 1 | 43*
COc1cccc(CC2(CO)CCN(Cc3ccc4cccc(F)c4n3)CC2)c1 | -5 | 0 | 9 | 0 | 43
CC(=O)N(C(C)=O)c1nc(-c2ccccc2)cn1/N=C/c1cccc([N+](=O)[O-])c1 | -2 | 0 | 7 | 1 | 0
Cc1ccc(OCCn2cc(/C=C(\C#N)C(=O)NCC3CCCO3)c3ccccc32)cc1 (configuration not stated) | -2 | 1 | -6 | -7 | 0
N=C1/C(=C\c2ccc(OC(=O)c3ccco3)cc2)C(=O)N=C2SC=NN12 | x | x | 17 | 13 | 44*
COc1cc(/C=C2\SC(=S)N(CC(=O)NC(C)(C)C)C2=O)cc(OC)c1OC | 1 | x | 11 | 2 | 43*
COc1ccccc1-c1noc(CSc2nc(N)cc(=O)[nH]2)n1 | 4 | 0 | 10 | 5 | 43*
CN(C)S(=O)(=O)c1ccc(N=Cc2c(C(F)(F)F)[nH][nH]c2=O)cc1 | -16 | 0 | -19 | -9 | 44*
CN1C(=O)c2cc(NC(=O)c3cccc(Cl)c3)ccc2OC[C@H]2O[C@@H](CC(=O)NC3CCCCC3)CC[C@H]21 | x | x | x | x | 1.4*
CCOc1ccc(NC(=O)CSc2nnc(Cn3cnc([N+](=O)[O-])n3)n2CC)cc1 | -3 | 0 | 10 | -6 | 43*
COc1cc(/C=N/NC(=O)c2cccnc2)ccc1OCC(=O)Nc1ccc(C)cc1 | 2 | 0 | 1 | -3 | 44*
